*1 amine or outer side, *2 acyl side, *3 side chain or, on linkers, in order; H or OH if unused. Where a SMILES comes first, the peptide text is derived from it. Bridges are numbered along the chain shown (N, C = ends). [ ]: non-standard residue; d: D form. The star is where a group is joined. pTerphenylCO(4''-OnC5H11) = CCCCCOc1ccc(-c2ccc(-c3ccc(C(=O)*)cc3)cc2)cc1; Orn(4R-OH,5R-OH) = O=C([C@H](C[C@@H](O)[C@@H](O)N[*:3])N[*:1])[*:2]; hTyr(3S-OH,4S-OH) = N[C@H](C(=O)O)[C@H](O)[C@@H](O)c1ccc(O)cc1; Pro(3S-OH,4S-Me) = C[C@H]1CN[C@H](C(=O)O)[C@H]1O; Hyp = O=C(O)[C@@H]1C[C@@H](O)CN1
Experiments:
Assay type in all cases: functional
Wickerhamomyces anomalus = assay: Antimicrobial activity against Candida pelliculosa by broth microdilution method; details: Hansenula anomala
In short: (§1)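 Clinical isolates from human patients, tested by broth microdilution using the AFST-EUCAST reference procedure for fermentative yeasts. The MIC was read per that reference method.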

Naganishia albida = assay: Antimicrobial activity against Cryptococcus albidus by broth microdilution method
In short: (§2)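 Clinical isolates of nonfermentative yeasts, tested by broth microdilution following EUCAST recommendations. The only change from that method was a minor modification to improve growth.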

Alternaria alternata = assay: Antimicrobial activity against Alternaria alternata by broth microdilution method
In short: (§3)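 Clinical mould isolates, tested by broth microdilution using the AFST-EUCAST reference method for filamentous fungi. For echinocandins, the endpoint was the minimum effective concentration: the lowest drug concentration giving aberrant hyphal growth, read with an inverted microscope.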

[Candida] inconspicua = Antimicrobial activity against Candida inconspicua by broth microdilution method; details: Pichia inconspicua; in short: as §1
Papiliotrema laurentii = assay: Antimicrobial activity against Cryptococcus laurentii by broth microdilution method; in short: as §2
Aspergillus sclerotiorum = assay: Antimicrobial activity against Aspergillus sclerotiorum by broth microdilution method; in short: as §3
Candida tropicalis = assay: Antimicrobial activity against Candida tropicalis by broth microdilution method; in short: as §1
Trichosporon dermatis = assay: Antimicrobial activity against Trichosporon dermatis by broth microdilution method; details: Cutaneotrichosporon dermatis
In short: (§4)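 Nonfermentative yeast clinical isolates (Rhodotorula, Trichosporon) tested by broth microdilution. The EUCAST yeast recommendations were followed strictly, with one minor modification to improve growth. MIC was read as the endpoint.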

Trichosporon jirovecii = assay: Antimicrobial activity against Trichosporon jirovecii by broth microdilution method; details: Cutaneotrichosporon jirovecii; in short: as §4
Aspergillus fumigatus = assay: Antimicrobial activity against Aspergillus fumigatus by broth microdilution method; in short: as §3
Aspergillus terreus = assay: Antimicrobial activity against Aspergillus terreus by broth microdilution method; in short: as §3
Aspergillus sydowii = assay: Antimicrobial activity against Aspergillus sydowii by broth microdilution method; in short: as §3
Yarrowia lipolytica = assay: Antimicrobial activity against Yarrowia lipolytica by broth microdilution method
Scytalidium hyalinum = assay: Antimicrobial activity against Scytalidium hyalinum by broth microdilution method; details: Neoscytalidium hyalinum
In short: (§5)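 Filamentous fungus clinical isolates tested by the AFST-EUCAST reference broth microdilution method for moulds. For echinocandins, the endpoint was the minimum effective concentration: the lowest drug concentration giving aberrant hyphal growth, read with an inverted microscope.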

Fusarium proliferatum = assay: Antimicrobial activity against Fusarium proliferatum by broth microdilution method; in short: as §3
Aspergillus ochraceus = assay: Antimicrobial activity against Aspergillus ochraceus by broth microdilution method; in short: as §3
Pichia norvegensis = assay: Antimicrobial activity against Candida norvegensis by broth microdilution method; in short: as §1
Nakaseomyces glabratus = assay: Antimicrobial activity against Candida glabrata by broth microdilution method; in short: as §1
Acremonium sp. = assay: Antimicrobial activity against Acremonium sp.by broth microdilution method; in short: as §3
Paecilomyces lilacinus = assay: Antimicrobial activity against Paecilomyces lilacinus by broth microdilution method; details: Purpureocillium lilacinum; in short: as §5
Fusarium verticillioides = assay: Antimicrobial activity against Fusarium verticillioides by broth microdilution method; in short: as §5
Trichosporon domesticum = assay: Antimicrobial activity against Trichosporon mycotoxinivorans by broth microdilution method; details: Apiotrichum domesticum
In short: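 Spanish human clinical isolates were tested as nonfermentative yeasts by broth microdilution. The method strictly followed the EUCAST recommendations, with a minor modification to improve growth, and the read-out was the MIC.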

Penicillium = assay: Antimicrobial activity against Penicillium spp. by broth microdilution method; in short: as §5
Magnusiomyces capitatus = assay: Antimicrobial activity against Dipodascus capitatus by broth microdilution method
Coprinellus domesticus = assay: Antimicrobial activity against Hormographiella verticillata by broth microdilution method; in short: as §5
Fennellia nivea = assay: Antimicrobial activity against Aspergillus niveus by broth microdilution method; in short: as §3
Aspergillus flavus = assay: Antimicrobial activity against Aspergillus flavus by broth microdilution method; in short: as §3
[Candida] intermedia = Antimicrobial activity against Candida intermedia by broth microdilution method; details: Sungouiella intermedia; in short: as §1
Mucor = assay: Antimicrobial activity against Mucor spp.by broth microdilution method; in short: as §5
Trichoderma = assay: Antimicrobial activity against Trichoderma spp. by broth microdilution method; in short: as §5
Fusarium reticulatum = assay: Antimicrobial activity against Fusarium reticulatum by broth microdilution method; in short: as §5
Torulaspora delbrueckii = assay: Antimicrobial activity against Candida coliculosa by broth microdilution method; in short: as §1
[Candida] zeylanoides = Antimicrobial activity against Candida zeylanoides by broth microdilution method; details: Dujonia zeylanoides; in short: as §1
Paecilomyces variotii = assay: Antimicrobial activity against Paecilomyces variotii by broth microdilution method; in short: as §5
Trichosporon = assay: Antimicrobial activity against Trichosporon spp. by broth microdilution method; in short: as §4
Aspergillus niger = assay: Antimicrobial activity against Aspergillus niger by broth microdilution method; in short: as §3
Kluyveromyces marxianus = assay: Antimicrobial activity against Candida kefyr by broth microdilution method; in short: as §1
Lecythophora hoffmannii = assay: Antimicrobial activity against Lecythophora hoffmannii by broth microdilution method; details: Coniochaeta hoffmannii; in short: as §5
Aspergillus = assay: Antimicrobial activity against Aspergillus spp. by broth microdilution method; in short: as §3
Diutina rugosa = assay: Antimicrobial activity against Candida rugosa by broth microdilution method; in short: as §1
Scedosporium apiospermum = assay: Antimicrobial activity against Scedosporium apiospermum by broth microdilution method; in short: as §5
Trichosporon asahii = assay: Antimicrobial activity against Trichosporon asahii by broth microdilution method; in short: as §4
Candida albicans = assay: Antimicrobial activity against Candida albicans by broth microdilution method; in short: as §1
Saccharomyces cerevisiae = assay: Antimicrobial activity against Saccharomyces cerevisiae by broth microdilution method

CCCCCOc1ccc(-c2ccc(-c3ccc(C(=O)N[C@H]4C[C@@H](O)[C@@H](O)NC(=O)[C@@H]5[C@@H](O)[C@@H](C)CN5C(=O)[C@H]([C@@H](C)O)NC(=O)[C@H]([C@H](O)[C@@H](O)c5ccc(O)cc5)NC(=O)[C@@H]5C[C@@H](O)CN5C(=O)[C@H]([C@@H](C)O)NC4=O)cc3)cc2)cc1 [ANIDULAFUNGIN] ({pTerphenylCO(4''-OnC5H11)}-[Orn(4R-OH,5R-OH)]T[Hyp][hTyr(3S-OH,4S-OH)]T[Pro(3S-OH,4S-Me)]; lactam 1-C)
0.12 µg/mL: MIC90 (Yarrowia lipolytica) | MIC50 (Saccharomyces cerevisiae)
0.5 µg/mL: MIC50 (Scedosporium apiospermum)
> 16 µg/mL: MIC50 (Naganishia albida) | MIC90 (Naganishia albida) | MIC90 (Alternaria alternata) | MIC50 (Papiliotrema laurentii) | MIC90 (Papiliotrema laurentii) | MIC50 (Trichosporon dermatis) | MIC90 (Trichosporon dermatis) | MIC50 (Trichosporon jirovecii) | MIC90 (Trichosporon jirovecii) | MIC50 (Fusarium proliferatum) | MIC90 (Fusarium proliferatum) | MIC50 (Paecilomyces lilacinus) | MIC90 (Paecilomyces lilacinus) | MIC50 (Fusarium verticillioides) | MIC90 (Fusarium verticillioides) | MIC50 (Trichosporon domesticum) | MIC90 (Trichosporon domesticum) | MIC50 (Coprinellus domesticus) | MIC90 (Coprinellus domesticus) | MIC50 (Aspergillus flavus) | MIC90 (Aspergillus flavus) | MIC50 (Mucor) | MIC90 (Mucor) | MIC50 (Trichoderma) | MIC90 (Trichoderma) | MIC50 (Fusarium reticulatum) | MIC90 (Fusarium reticulatum) | MIC50 (Trichosporon) | MIC90 (Trichosporon) | MIC50 (Trichosporon asahii) | MIC90 (Trichosporon asahii)
0.03 µg/mL: MIC50 (Candida tropicalis) | MIC90 (Candida tropicalis) | MIC50 (Aspergillus fumigatus) | MIC90 (Aspergillus fumigatus) | MIC50 (Aspergillus terreus) | MIC90 (Aspergillus terreus) | MIC50 (Aspergillus sydowii) | MIC90 (Aspergillus sydowii) | MIC50 (Scytalidium hyalinum) | MIC50 (Nakaseomyces glabratus) | MIC90 (Nakaseomyces glabratus) | MIC50 (Acremonium sp.) | MIC90 (Acremonium sp.) | MIC50 (Penicillium) | MIC90 (Penicillium) | MIC50 (Paecilomyces variotii) | MIC90 (Paecilomyces variotii) | MIC50 (Aspergillus niger) | MIC90 (Aspergillus niger) | MIC50 (Kluyveromyces marxianus) | MIC90 (Kluyveromyces marxianus) | MIC50 (Lecythophora hoffmannii) | MIC50 (Candida albicans) | MIC90 (Candida albicans)
2 µg/mL: MIC50 (Magnusiomyces capitatus)
0.06 µg/mL: MIC50 (Wickerhamomyces anomalus) | MIC50 (Alternaria alternata) | MIC50 ([Candida] inconspicua) | MIC50 (Aspergillus sclerotiorum) | MIC50 (Yarrowia lipolytica) | MIC90 (Scytalidium hyalinum) | MIC50 (Aspergillus ochraceus) | MIC50 (Pichia norvegensis) | MIC50 (Fennellia nivea) | MIC50 ([Candida] intermedia) | MIC50 (Torulaspora delbrueckii) | MIC50 ([Candida] zeylanoides) | MIC90 (Lecythophora hoffmannii) | MIC50 (Aspergillus) | MIC50 (Diutina rugosa)
0.25 µg/mL: MIC90 (Wickerhamomyces anomalus) | MIC90 ([Candida] inconspicua) | MIC90 (Aspergillus sclerotiorum) | MIC90 (Aspergillus ochraceus) | MIC90 (Pichia norvegensis) | MIC90 (Fennellia nivea) | MIC90 ([Candida] intermedia) | MIC90 (Torulaspora delbrueckii) | MIC90 ([Candida] zeylanoides) | MIC90 (Aspergillus) | MIC90 (Diutina rugosa) | MIC90 (Saccharomyces cerevisiae)
4 µg/mL: MIC90 (Magnusiomyces capitatus) | MIC90 (Scedosporium apiospermum)

CC[C@@H]([C@H](C)O)n1ncn(-c2ccc(N3CCN(c4ccc(OC[C@@H]5CO[C@@](Cn6cncn6)(c6ccc(F)cc6F)C5)cc4)CC3)cc2)c1=O [POSACONAZOLE]
0.12 µg/mL: MIC50 (Aspergillus sclerotiorum) | MIC90 (Aspergillus terreus) | MIC50 (Aspergillus ochraceus) | MIC50 (Fennellia nivea) | MIC50 (Aspergillus flavus) | MIC50 (Aspergillus)
> 8 µg/mL: MIC90 (Wickerhamomyces anomalus) | MIC90 (Naganishia albida) | MIC90 (Alternaria alternata) | MIC90 ([Candida] inconspicua) | MIC90 (Papiliotrema laurentii) | MIC90 (Aspergillus sclerotiorum) | MIC90 (Trichosporon dermatis) | MIC90 (Trichosporon jirovecii) | MIC90 (Scytalidium hyalinum) | MIC50 (Fusarium proliferatum) | MIC90 (Fusarium proliferatum) | MIC90 (Aspergillus ochraceus) | MIC90 (Pichia norvegensis) | MIC90 (Fusarium verticillioides) | MIC90 (Trichosporon domesticum) | MIC90 (Coprinellus domesticus) | MIC90 (Fennellia nivea) | MIC90 ([Candida] intermedia) | MIC90 (Mucor) | MIC90 (Trichoderma) | MIC90 (Fusarium reticulatum) | MIC90 (Torulaspora delbrueckii) | MIC90 ([Candida] zeylanoides) | MIC90 (Trichosporon) | MIC90 (Lecythophora hoffmannii) | MIC90 (Aspergillus) | MIC90 (Diutina rugosa) | MIC90 (Trichosporon asahii)
0.25 µg/mL: MIC50 (Naganishia albida) | MIC50 (Papiliotrema laurentii) | MIC50 (Trichosporon dermatis) | MIC50 (Trichosporon jirovecii) | MIC90 (Aspergillus fumigatus) | MIC50 (Aspergillus sydowii) | MIC50 (Yarrowia lipolytica) | MIC50 (Nakaseomyces glabratus) | MIC50 (Paecilomyces lilacinus) | MIC50 (Trichosporon domesticum) | MIC50 (Penicillium) | MIC90 (Aspergillus flavus) | MIC90 (Paecilomyces variotii) | MIC50 (Trichosporon) | MIC50 (Aspergillus niger) | MIC50 (Trichosporon asahii) | MIC50 (Saccharomyces cerevisiae)
2 µg/mL: MIC90 (Yarrowia lipolytica) | MIC50 (Fusarium verticillioides)
> 16 µg/mL: MIC90 (Acremonium sp.)
0.5 µg/mL: MIC90 (Aspergillus sydowii) | MIC90 (Paecilomyces lilacinus) | MIC50 (Magnusiomyces capitatus) | MIC90 (Magnusiomyces capitatus) | MIC90 (Aspergillus niger) | MIC90 (Saccharomyces cerevisiae)
0.06 µg/mL: MIC50 (Aspergillus fumigatus) | MIC50 (Aspergillus terreus) | MIC50 (Scytalidium hyalinum) | MIC90 (Kluyveromyces marxianus) | MIC50 (Lecythophora hoffmannii)
1 µg/mL: MIC50 (Alternaria alternata) | MIC90 (Nakaseomyces glabratus) | MIC50 (Scedosporium apiospermum)
0.02 µg/mL: MIC50 (Candida tropicalis) | MIC50 (Candida albicans) | MIC90 (Candida albicans)
8 µg/mL: MIC50 (Acremonium sp.) | MIC90 (Scedosporium apiospermum)
4 µg/mL: MIC90 (Penicillium) | MIC50 (Coprinellus domesticus) | MIC50 (Mucor) | MIC50 (Trichoderma) | MIC50 (Fusarium reticulatum)
0.03 µg/mL: MIC50 (Wickerhamomyces anomalus) | MIC50 ([Candida] inconspicua) | MIC90 (Candida tropicalis) | MIC50 (Pichia norvegensis) | MIC50 ([Candida] intermedia) | MIC50 (Torulaspora delbrueckii) | MIC50 ([Candida] zeylanoides) | MIC50 (Paecilomyces variotii) | MIC50 (Kluyveromyces marxianus) | MIC50 (Diutina rugosa)

Reference: ChEMBL document CHEMBL1649165, “Activity profile in vitro of micafungin against Spanish clinical isolates of common and emerging species of yeasts and molds” (2009)
